Test results published in PubChem BioAssay.
Activity calls are given as the source filed them.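 Rule for the calls, unless noted: active = inhibition at or above 50% relative to wild type and mutant plate controls; inactive = inhibition below 50%.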

What was measured:
[1] = inhibitors of TNFa-induced NFkB p65 translocation, primary screen, imaging, HUVEC, MLSMR starter and 10KST1 sets (AID 438;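 active = inhibition above 20% together with a positive visual image hit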;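 note: compound added about 3h40 before a 20 min TNFalpha stimulation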;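 for inhibition: signal is the nuclear over cytoplasmic p65 intensity ratio per well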); settings: HUVEC TNFa-induced p65 nuclear translocation; cell count: measured here: nuclei count (cytotoxicity indicator), at 2.08 µM; inhibition: at 2 µM, stronger effect = higher value, 0% TNFa-plus-vehicle, 100% no-TNFa wells
[2] = inhibitors of E-selectin induction by TNFa, primary screen, imaging, HUVEC, immunofluorescence, MLSMR starter and 10KST1 sets (AID 487;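 active = visually confirmed hit in the image check and inhibition above 20%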;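 for inhibition: signal is fraction of cell area covered by stained E-selectin grains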;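 for nuclei count: 100% = median nuclei count of all wells on the same plate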); settings: HUVEC TNFalpha-induced E-selectin immunofluorescence imaging, at 2 µM; inhibition: stronger effect = higher value; nuclei count: measured here: cell number, toxicity
[3] = DUSP6 inhibitors restoring Erk phosphorylation by chemical complementation, primary imaging in DUSP6-transfected HeLa (AID 609;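 active = compounds giving at least 50% inhibition in the cell-based MKP-3 phosphatase rescue imaging test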;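 for inhibition: phospho-Erk level distribution per well compared with pooled transfected vehicle control wells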); settings: HeLa MKP-3 transfected, phospho-Erk imaging KS statistic, at 10 µM, cells stimulated with TPA for 15 min
[4] = target: Dual specificity protein phosphatase 6 (Homo sapiens) (UniProt Q16828); experiment: as above; settings: HeLa MKP-3 transfected, phospho-Erk imaging KS statistic; at 10 µM; stronger effect = higher value; cells stimulated with TPA for 15 min
Dual specificity protein phosphatase 6 (Homo sapiens), sequence (Q16828 whole entry, looked up): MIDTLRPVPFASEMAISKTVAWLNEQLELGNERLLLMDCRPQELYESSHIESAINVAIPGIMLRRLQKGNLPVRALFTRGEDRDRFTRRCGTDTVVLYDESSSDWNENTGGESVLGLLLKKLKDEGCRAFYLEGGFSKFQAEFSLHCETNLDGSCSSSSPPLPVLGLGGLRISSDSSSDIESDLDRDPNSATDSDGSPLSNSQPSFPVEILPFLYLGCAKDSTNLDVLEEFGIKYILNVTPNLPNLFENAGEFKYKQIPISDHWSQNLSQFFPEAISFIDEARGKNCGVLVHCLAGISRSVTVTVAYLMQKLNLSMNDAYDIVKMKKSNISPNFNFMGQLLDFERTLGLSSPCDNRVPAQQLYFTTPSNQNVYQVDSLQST

[5] = target: Voltage-gated potassium channel subunit beta-2 (Rattus norvegicus) (UniProt P62483); experiment: KvBeta enzyme negative modulators, primary screen, biochemical, NADPH fluorescence (AID 622;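 active = fluorescence slope higher than the sample average by over 3 SD, cut at about -0.22 in these data, passing the limit was not always enough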;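 note: slope of raw intensity against log time taken from 70 to 1610 s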); settings: recombinant KvBeta, 4-cyanobenzaldehyde reduction, at 10 µM, stronger effect = higher value
Voltage-gated potassium channel subunit beta-2 (Rattus norvegicus), sequence (P62483 whole entry, looked up): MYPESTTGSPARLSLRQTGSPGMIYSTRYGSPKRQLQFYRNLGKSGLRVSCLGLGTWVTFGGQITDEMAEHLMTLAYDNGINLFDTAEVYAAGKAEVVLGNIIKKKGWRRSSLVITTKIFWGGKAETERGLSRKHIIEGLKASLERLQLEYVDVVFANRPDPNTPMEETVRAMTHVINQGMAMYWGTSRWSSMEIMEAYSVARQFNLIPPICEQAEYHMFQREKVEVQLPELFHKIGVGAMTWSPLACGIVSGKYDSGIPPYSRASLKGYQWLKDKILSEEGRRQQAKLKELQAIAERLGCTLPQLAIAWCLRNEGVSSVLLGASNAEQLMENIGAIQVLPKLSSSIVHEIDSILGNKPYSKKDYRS

[6] = target: Voltage-gated potassium channel subunit beta-2 (Rattus norvegicus) (UniProt P62483); experiment: KvBeta positive modulators, primary screen, biochemical, NADPH fluorescence (AID 623;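 active = NADPH fluorescence slope more negative than the mean of all samples by about 3 SD, 99.7% confidence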;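 note: fluorescence intensity change per second fitted from 20 to 320 s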); settings: Recombinant KvBeta, NADPH fluorescence decrease slope, 10 min; at 10 µM; stronger effect = lower value
[7] = target: Muscarinic acetylcholine receptor M4 (Homo sapiens) (UniProt P08173); experiment: compounds altering M4/GIRK thallium flux, either direction, primary screen, M4 allosteric agonist project, cell-based, HEK293 M4/GIRK, BTC-AM (AID 625;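 active = fluorescence slope after compound addition differing from the mean of all tested samples at 99.7% confidence, mostly higher but some lower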;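 note: thallium influx through GIRK channels coupled to M4 in HEK293 cells with BTC-AM dye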); settings: at 10 µM, actives lie on both sides
Muscarinic acetylcholine receptor M4 (Homo sapiens), sequence (P08173 whole entry, looked up): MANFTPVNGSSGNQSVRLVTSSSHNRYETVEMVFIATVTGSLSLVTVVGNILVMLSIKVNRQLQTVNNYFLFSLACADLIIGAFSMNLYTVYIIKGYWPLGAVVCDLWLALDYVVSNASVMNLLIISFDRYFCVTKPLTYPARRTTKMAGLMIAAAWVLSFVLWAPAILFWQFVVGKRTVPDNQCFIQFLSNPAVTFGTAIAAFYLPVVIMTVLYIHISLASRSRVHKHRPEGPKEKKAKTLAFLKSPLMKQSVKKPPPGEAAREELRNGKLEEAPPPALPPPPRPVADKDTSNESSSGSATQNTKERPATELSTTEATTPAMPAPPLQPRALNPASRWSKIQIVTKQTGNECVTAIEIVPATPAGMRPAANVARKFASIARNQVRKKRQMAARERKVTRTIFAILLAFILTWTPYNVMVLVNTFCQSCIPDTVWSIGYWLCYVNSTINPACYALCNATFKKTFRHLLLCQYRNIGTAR
Method in brief: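 System: HEK293 cells with M4 receptor and GIRK channels | Incubation: Cells overnight at 37 °C, BTC-AM loading 1 h, reads 2 min total | Technique: Kinetic BTC-AM fluorescence sampled at 1 Hz, 10 s pre-addition baseline | Measure: Post-addition slope, 15–24 s, of baseline-normalized fluorescence | Control set: Carbachol positive, DMSO negative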

[8] = inhibitors of larval lipid processing in zebrafish, primary screen, whole organism, PED6 fluorescence, gall bladder and intestine (AID 686;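 active = a full or partial loss of lipid-probe fluorescence in the fish gall bladder, intestine or both, judged by eye; inactive = no fluorescence loss, or compound toxic to the fish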;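 note: larvae 5 to 7 days old with five fish per well; signal comes from phospholipase A2 cleavage of quenched PED6 carried via bile; overnight exposure to compound and PED6 before scoring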); settings: Zebrafish larvae PED6 lipid processing, fluorescence scoring; screened at 20 µM (by protocol)
Method in brief: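 Test system – live zebrafish larvae aged 5-7 days, whole organism · Buffer or medium – E3 fish medium · Reagent – quenched phospholipase substrate PED6, 100 nM final, ingested by larvae · Doses – 20 µM single dose · Incubation – overnight compound and PED6 incubation · Technique – visual fluorescence microscopy scoring of gall bladder, gut · Read-out basis – visual per-well fluorescence inhibition score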

[9] = inhibitors of Chlamydomonas gravitaxis, primary screen, whole organism, Chlamydomonas reinhardtii, WT vs cilia-less mutant, absorbance, 96-well (AID 463189); settings: OD600 absorbance, 2 days, at 10 µM, stronger effect = higher value;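 note: 0% = wild type cc124 cells in DMSO and 100% = ciliumless bld1 mutant cells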
[10] = measured here: cell density z-score
[11] = measured here: nuclear c-Myc green intensity z-score
[12] = measured here: nuclear pErk red intensity z-score, stronger effect = higher value

Row | Structure (SMILES) | cell count [1] | inhibition [1] | inhibition [2] | nuclei count [2] [%] | z-score [3, 10] | z-score [3, 11] | z-score [3, 12] | inhibition [4] | fluorescence slope [5] | NADPH fluorescence slope [6] | fluorescence slope [7] | outcome [8] | inhibition [9]
1 | CCCCOC(=O)c1ccc(NC(=O)CSc2nncn2C)cc1 | 507 | -8.4% (inactive) | -82.5% (inactive) | 168 | -0.268 | -0.273 | 0.565 | -0.624% (inactive) | -0.456 (inactive) | -6.8e-05 (inactive) | 0.00538 (inactive) | inactive | 5.5% (inactive)
2 | Cc1cc(O)ccc1-c1cnc2ccccc2n1 | 695 | 2% (inactive) | -163% (inactive) | 166 | -0.391 | 1.61 | 0.545 | -6.06% (inactive) | -0.482 (inactive) | -6.2e-05 (inactive) | 0.00527 (inactive) | inactive | -11.2% (inactive)
3 | COc1ccc(/C(O)=C2/C(=O)C(=O)N(Cc3ccco3)C2c2cccs2)cc1 (stereo unspecified) | 651 | 89.9% (active) | -68.9% (inactive) | 157 | 1.37 | -0.407 | -1.07 | 3.42% (inactive) | -0.435 (inactive) | -4.8e-05 (inactive) | 0.00532 (inactive) | inactive | 1.62% (inactive)
4 | CCOC(=O)NC(Nc1sc2c(c1C(N)=O)CCCC2)(C(=O)OCC)C(F)(F)F (stereo unspecified) | 707 | -5.7% (inactive) | -51.4% (inactive) | 144 | 0.203 | -0.663 | 1.92 | 16.5% (inactive) | -0.448 (inactive) | -1.9e-05 (inactive) | 0.00659 (inactive) | inactive | 1.44% (inactive)
5 | NC(=O)C1CCN(C2OC(=O)c3ccccc32)CC1 (stereo unspecified) | 399 | -1.7% (inactive) | -148% (inactive) | 160 | 0.349 | 0.288 | -0.804 | 5.65% (inactive) | -0.447 (inactive) | -8.4e-05 (inactive) | 0.0046 (inactive) | inactive | 33.2% (inactive)
6 | CCCSc1nnc2n(Cc3ccccc3)c(=O)c3c4c(sc3n12)CCC4 | 405 | -0.7% (inactive) | -31.5% (inactive) | 170 | 0.317 | -0.563 | 1.11 | -4.59% (inactive) | -0.453 (inactive) | -0.000111 (inactive) | 0.00548 (inactive) | inactive | 9.79% (inactive)
7 | Cc1cc(C)n(CC2CC(=O)N(c3ccc(C)c(Cl)c3)C2=O)n1 (stereo unspecified) | 597 | -3.7% (inactive) | 19% (inactive) | 93.4 | 1.31 | -0.417 | 0.186 | 12.8% (inactive) | -0.517 (inactive) | -2.4e-05 (inactive) | 0.00527 (inactive) | inactive | -14.7% (inactive)
